In brackets after ≈: the same amount, converted by molar mass.
Legend:
Acinetobacter baumannii [1] = assay: Antimicrobial activity against Acinetobacter baumannii isolate 25 harboring GyrA Ser83-Leu mutation at pH 5.8; assay type: functional
In short: (§1)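 MIC by agar dilution on Mueller-Hinton agar acidified to pH 5.8 with HCl before antibiotic-containing plates were poured. Agar pH was rechecked once the agar had solidified. Isolates had characterized gyrA/parC genes. Plates for both drugs were made the same day from fresh media, and MICs were read in parallel with the standard-pH set.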

Acinetobacter baumannii [2] = assay: Antimicrobial activity against Acinetobacter baumannii isolate 35 harboring GyrA Ser83-Leu mutation at pH 5.8; assay type: functional
In short: (§2)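 Agar dilution MIC on Mueller-Hinton agar. For the acidic condition, HCl was added to bring the agar to pH 5.8 before pouring the antibiotic plates, and the pH was checked after the agar set. The standard condition was pH 7.2. Both drugs' plates were made the same day from fresh medium, and MICs were read at the same time.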

Acinetobacter baumannii [3] = assay: Antimicrobial activity against Acinetobacter baumannii isolate 36 harboring GyrA Ser83-Leu mutation at pH 5.8; assay type: functional; in short: as §2
Acinetobacter baumannii [4] = assay: Antimicrobial activity against Acinetobacter baumannii isolate 58 harboring GyrA Ser83-Leu and ParC Ser80-Leu mutation at pH 5.8; assay type: functional
In short: (§3)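 Agar dilution MIC on Mueller-Hinton agar acidified to pH 5.8 with HCl before the antibiotic-containing plates were poured. Agar pH was checked after solidifying. Plates were made the same day from fresh medium. Both fluoroquinolones were tested simultaneously against A. baumannii isolates with characterized gyrA/parC genes. MICs are in μg/ml.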

Acinetobacter baumannii [5] = assay: Antimicrobial activity against Acinetobacter baumannii isolate 64 harboring GyrA Ser83-Leu and ParC Ser80-Leu mutation at pH 7.2; assay type: functional
In short: (§4)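 Agar dilution MIC on Mueller-Hinton agar under standard conditions (pH 7.2). Antibiotic-containing plates were made the same day from freshly prepared medium. Agar pH was checked after solidifying. Both fluoroquinolones were tested simultaneously against A. baumannii isolates with characterized gyrA/parC genes. MICs are in μg/ml.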

Acinetobacter baumannii [6] = assay: Antimicrobial activity against Acinetobacter baumannii isolate 21 harboring GyrA Ser83-Leu mutation at pH 7.2; assay type: functional
In short: (§5)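 MIC by agar dilution on Mueller-Hinton agar under standard conditions (pH 7.2), against isolates with characterized gyrA/parC genes. Agar pH was checked after solidifying. Plates for both drugs were prepared the same day from freshly made media, and MICs were determined simultaneously with the pH 5.8 set.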

Acinetobacter baumannii [7] = assay: Antimicrobial activity against Acinetobacter baumannii isolate 40 harboring GyrA Ser83-Leu mutation at pH 5.8; assay type: functional; in short: as §2
Acinetobacter baumannii [8] = assay: Antimicrobial activity against Acinetobacter baumannii isolate 33 harboring GyrA Ser83-Leu mutation at pH 5.8; assay type: functional; in short: as §2
Acinetobacter baumannii [9] = assay: Antimicrobial activity against Acinetobacter baumannii isolate 43 harboring GyrA Ser83-Leu mutation at pH 5.8; assay type: functional; in short: as §2
Acinetobacter baumannii [10] = assay: Antimicrobial activity against Acinetobacter baumannii isolate 63 harboring GyrA Ser83-Leu and ParC Glu84-Lys mutation at pH 7.2; assay type: functional; in short: as §4
Acinetobacter baumannii [11] = assay: Antimicrobial activity against Acinetobacter baumannii isolate 57 harboring GyrA Ser83-Leu and ParC Ser80-Phe mutation at pH 5.8; assay type: functional; in short: as §3
Acinetobacter baumannii [12] = assay: Antimicrobial activity against Acinetobacter baumannii isolate 32 harboring GyrA Ser83-Leu mutation at pH 7.2; assay type: functional; in short: as §2
Acinetobacter baumannii [13] = assay: Antimicrobial activity against Acinetobacter baumannii isolate 42 harboring GyrA Ser83-Leu mutation at pH 5.8; assay type: functional; in short: as §2
Acinetobacter baumannii [14] = assay: Antimicrobial activity against Acinetobacter baumannii isolate 54 harboring GyrA Ser83-Leu and ParC Ser80-Leu mutation at pH 7.2; assay type: functional; in short: as §2
Acinetobacter baumannii [15] = assay: Antimicrobial activity against Acinetobacter baumannii isolate 48 harboring GyrA Ser83-Leu and ParC Ser80-Leu mutation at pH 7.2; assay type: functional; in short: as §2
Acinetobacter baumannii [16] = assay: Antimicrobial activity against Acinetobacter baumannii isolate 8 at pH 5.8; assay type: functional; in short: as §3
Acinetobacter baumannii [17] = assay: Antimicrobial activity against Acinetobacter baumannii isolate 10 at pH 5.8; assay type: functional; in short: as §1
Acinetobacter baumannii [18] = assay: Antimicrobial activity against Acinetobacter baumannii isolate 13 at pH 5.8; assay type: functional; in short: as §1
Acinetobacter baumannii [19] = assay: Antimicrobial activity against Acinetobacter baumannii isolate 15 at pH 7.2; assay type: functional; in short: as §5
Acinetobacter baumannii [20] = assay: Antimicrobial activity against Acinetobacter baumannii isolate 22 harboring GyrA Ser83-Leu mutation at pH 7.2; assay type: functional; in short: as §5
Acinetobacter baumannii [21] = assay: Antimicrobial activity against Acinetobacter baumannii isolate 61 harboring GyrA Ser83-Leu and ParC Ser80-Leu mutation at pH 7.2; assay type: functional; in short: as §4
Acinetobacter baumannii [22] = assay: Antimicrobial activity against Acinetobacter baumannii isolate 47 harboring GyrA Ser83-Leu and ParC Ser80-Phe mutation at pH 5.8; assay type: functional; in short: as §2
Acinetobacter baumannii [23] = assay: Antimicrobial activity against Acinetobacter baumannii isolate 62 harboring GyrA Ser83-Leu and ParC Ser80-Leu mutation at pH 5.8; assay type: functional; in short: as §3
Acinetobacter baumannii [24] = assay: Antimicrobial activity against Acinetobacter baumannii isolate 66 harboring GyrA Ser83-Leu mutation at pH 7.2; assay type: functional; in short: as §4
Acinetobacter baumannii [25] = assay: Antimicrobial activity against Acinetobacter baumannii isolate 45 harboring GyrA Ser83-Leu and ParC Ser80-Leu mutation at pH 5.8; assay type: functional; in short: as §2
Acinetobacter baumannii [26] = assay: Antimicrobial activity against Acinetobacter baumannii isolate 51 harboring GyrA Ser83-Leu and ParC Ser80-Leu mutation at pH 5.8; assay type: functional; in short: as §2
Acinetobacter baumannii [27] = assay: Antimicrobial activity against Acinetobacter baumannii isolate 12 at pH 7.2; assay type: functional; in short: as §5
Acinetobacter baumannii [28] = assay: Antimicrobial activity against Acinetobacter baumannii isolate 18 at pH 5.8; assay type: functional; in short: as §1
Acinetobacter baumannii [29] = assay: Antimicrobial activity against Acinetobacter baumannii isolate 24 harboring GyrA Ser83-Leu mutation at pH 7.2; assay type: functional; in short: as §5
Acinetobacter baumannii [30] = assay: Antimicrobial activity against Acinetobacter baumannii isolate 56 harboring GyrA Ser83-Leu and ParC Ser80-Leu mutation at pH 7.2; assay type: functional; in short: as §4
Acinetobacter baumannii [31] = assay: Antimicrobial activity against Acinetobacter baumannii isolate 55 harboring GyrA Ser83-Leu and ParC Ser80-Leu mutation at pH 7.2; assay type: functional; in short: as §4
Acinetobacter baumannii [32] = assay: Antimicrobial activity against Acinetobacter baumannii isolate 2 at pH 5.8; assay type: functional; in short: as §1
Acinetobacter baumannii [33] = assay: Antimicrobial activity against Acinetobacter baumannii isolate 5 at pH 5.8; assay type: functional; in short: as §2
Acinetobacter baumannii [34] = assay: Antimicrobial activity against Acinetobacter baumannii isolate 60 harboring GyrA Ser83-Leu and ParC Ser80-Leu mutation at pH 5.8
Acinetobacter baumannii [35] = assay: Antimicrobial activity against Acinetobacter baumannii isolate 40 harboring GyrA Ser83-Leu mutation at pH 7.2; assay type: functional; in short: as §2
Acinetobacter baumannii [36] = assay: Antimicrobial activity against Acinetobacter baumannii isolate 41 harboring GyrA Ser83-Leu mutation at pH 7.2; assay type: functional; in short: as §2
Acinetobacter baumannii [37] = assay: Antimicrobial activity against Acinetobacter baumannii isolate 28 harboring GyrA Ser83-Leu mutation at pH 5.8; assay type: functional; in short: as §1
Acinetobacter baumannii [38] = assay: Antimicrobial activity against Acinetobacter baumannii isolate 38 harboring GyrA Ser83-Leu mutation at pH 7.2; assay type: functional; in short: as §2
Acinetobacter baumannii [39] = assay: Antimicrobial activity against Acinetobacter baumannii isolate 62 harboring GyrA Ser83-Leu and ParC Ser80-Leu mutation at pH 7.2; assay type: functional; in short: as §4
Acinetobacter baumannii [40] = assay: Antimicrobial activity against Acinetobacter baumannii isolate 23 harboring GyrA Glu87-Gly mutation at pH 5.8; assay type: functional; in short: as §1

Row | SMILES | MIC (Acinetobacter baumannii [1]) | MIC (Acinetobacter baumannii [2]) | MIC (Acinetobacter baumannii [3]) | MIC (Acinetobacter baumannii [4]) | MIC (Acinetobacter baumannii [5]) | MIC (Acinetobacter baumannii [6]) | MIC (Acinetobacter baumannii [7]) | MIC (Acinetobacter baumannii [8]) | MIC (Acinetobacter baumannii [9]) | MIC (Acinetobacter baumannii [10]) | MIC (Acinetobacter baumannii [11]) | MIC (Acinetobacter baumannii [12]) | MIC (Acinetobacter baumannii [13]) | MIC (Acinetobacter baumannii [14]) | MIC (Acinetobacter baumannii [15]) | MIC (Acinetobacter baumannii [16]) | MIC (Acinetobacter baumannii [17]) | MIC (Acinetobacter baumannii [18]) | MIC (Acinetobacter baumannii [19]) | MIC (Acinetobacter baumannii [20]) | further results
1 | O=C(O)c1cn(C2CC2)c2cc(N3CCNCC3)c(F)cc2c1=O [CIPROFLOXACIN] | 32 µg/mL (≈ 96.6 µM) | 128 µg/mL (≈ 386 µM) | 128 µg/mL (≈ 386 µM) | > 128 µg/mL | > 128 µg/mL | 4 µg/mL (≈ 12.1 µM) | > 128 µg/mL | 128 µg/mL (≈ 386 µM) | > 128 µg/mL | > 128 µg/mL | > 128 µg/mL | 16 µg/mL (≈ 48.3 µM) | > 128 µg/mL | 128 µg/mL (≈ 386 µM) | 128 µg/mL (≈ 386 µM) | 2 µg/mL (≈ 6.04 µM) | 2 µg/mL (≈ 6.04 µM) | 4 µg/mL (≈ 12.1 µM) | 1 µg/mL (≈ 3.02 µM) | 4 µg/mL (≈ 12.1 µM) | MIC (Acinetobacter baumannii [21]): 128 µg/mL (≈ 386 µM); MIC (Acinetobacter baumannii [22]): > 128 µg/mL; MIC (Acinetobacter baumannii [23]): > 128 µg/mL; MIC (Acinetobacter baumannii [24]): 32 µg/mL (≈ 96.6 µM); MIC (Acinetobacter baumannii [25]): > 128 µg/mL; MIC (Acinetobacter baumannii [26]): > 128 µg/mL; MIC (Acinetobacter baumannii [27]): 0.5 µg/mL (≈ 1.51 µM); MIC (Acinetobacter baumannii [28]): 8 µg/mL (≈ 24.1 µM); MIC (Acinetobacter baumannii [29]): 4 µg/mL (≈ 12.1 µM); MIC (Acinetobacter baumannii [30]): 128 µg/mL (≈ 386 µM); MIC (Acinetobacter baumannii [31]): 128 µg/mL (≈ 386 µM); MIC (Acinetobacter baumannii [32]): 2 µg/mL (≈ 6.04 µM); MIC (Acinetobacter baumannii [33]): 2 µg/mL (≈ 6.04 µM); MIC (Acinetobacter baumannii [34]): > 128 µg/mL; MIC (Acinetobacter baumannii [35]): 16 µg/mL (≈ 48.3 µM); MIC (Acinetobacter baumannii [36]): 16 µg/mL (≈ 48.3 µM); MIC (Acinetobacter baumannii [37]): 32 µg/mL (≈ 96.6 µM); MIC (Acinetobacter baumannii [38]): 32 µg/mL (≈ 96.6 µM); MIC (Acinetobacter baumannii [39]): 128 µg/mL (≈ 386 µM); MIC (Acinetobacter baumannii [40]): 32 µg/mL (≈ 96.6 µM)
2 | N#Cc1c(N2C[C@@H]3NCCO[C@H]3C2)c(F)cc2c(=O)c(C(=O)O)cn(C3CC3)c12 [FINAFLOXACIN] | 2 µg/mL (≈ 5.02 µM) | 2 µg/mL (≈ 5.02 µM) | 2 µg/mL (≈ 5.02 µM) | 4 µg/mL (≈ 10 µM) | 64 µg/mL (≈ 161 µM) | 1 µg/mL (≈ 2.51 µM) | 2 µg/mL (≈ 5.02 µM) | 1 µg/mL (≈ 2.51 µM) | 2 µg/mL (≈ 5.02 µM) | 64 µg/mL (≈ 161 µM) | 4 µg/mL (≈ 10 µM) | 16 µg/mL (≈ 40.2 µM) | 2 µg/mL (≈ 5.02 µM) | 32 µg/mL (≈ 80.3 µM) | 16 µg/mL (≈ 40.2 µM) | 0.12 µg/mL (≈ 0.301 µM) | 0.12 µg/mL (≈ 0.301 µM) | 0.12 µg/mL (≈ 0.301 µM) | 1 µg/mL (≈ 2.51 µM) | 8 µg/mL (≈ 20.1 µM) | MIC (Acinetobacter baumannii [21]): 64 µg/mL (≈ 161 µM); MIC (Acinetobacter baumannii [22]): 4 µg/mL (≈ 10 µM); MIC (Acinetobacter baumannii [23]): 8 µg/mL (≈ 20.1 µM); MIC (Acinetobacter baumannii [24]): 16 µg/mL (≈ 40.2 µM); MIC (Acinetobacter baumannii [25]): 2 µg/mL (≈ 5.02 µM); MIC (Acinetobacter baumannii [26]): 2 µg/mL (≈ 5.02 µM); MIC (Acinetobacter baumannii [27]): 1 µg/mL (≈ 2.51 µM); MIC (Acinetobacter baumannii [28]): 0.12 µg/mL (≈ 0.301 µM); MIC (Acinetobacter baumannii [29]): 16 µg/mL (≈ 40.2 µM); MIC (Acinetobacter baumannii [30]): 32 µg/mL (≈ 80.3 µM); MIC (Acinetobacter baumannii [31]): 32 µg/mL (≈ 80.3 µM); MIC (Acinetobacter baumannii [32]): 0.12 µg/mL (≈ 0.301 µM); MIC (Acinetobacter baumannii [33]): 0.06 µg/mL (≈ 0.151 µM); MIC (Acinetobacter baumannii [34]): 8 µg/mL (≈ 20.1 µM); MIC (Acinetobacter baumannii [35]): 16 µg/mL (≈ 40.2 µM); MIC (Acinetobacter baumannii [36]): 16 µg/mL (≈ 40.2 µM); MIC (Acinetobacter baumannii [37]): 1 µg/mL (≈ 2.51 µM); MIC (Acinetobacter baumannii [38]): 16 µg/mL (≈ 40.2 µM); MIC (Acinetobacter baumannii [39]): 64 µg/mL (≈ 161 µM); MIC (Acinetobacter baumannii [40]): 1 µg/mL (≈ 2.51 µM)
